# Reference: ChEMBL document CHEMBL1126988, “Quinolone antibacterials containing the new 7-[3-(1-aminoethyl)-1- pyrrolidinyl] side chain: the effects of the 1-aminoethyl moiety and its stereochemical configurations on potency and in vivo efficacy” (J Med Chem, 1993)
# Experiments:
# Escherichia coli [1] = assay: Antibacterial activity in vitro against Escherichia coli Vogel; type: functional
# Method in brief: (§1)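 Standard microtitration broth assay against a panel of 10 Gram-positive and Gram-negative organisms. MIC read in µg/mL and averaged over multiple experiments.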
# Escherichia coli [2] = assay: Antibacterial activity against Escherichia coli Vogel after oral administration in mouse; type: functional; details: for ED50: Escherichia coli, po, read-out: PD50
# Escherichia coli [3] = assay: Antibacterial activity against Escherichia coli Vogel after subcutaneous administration in mouse; type: functional; details: Escherichia coli, sc; read-out: PD50
# Enterobacter cloacae = assay: Minimum inhibitory concentration in vitro against Enterobacter cloacae MA 2646; type: functional
# Enterococcus faecalis = assay: Minimum inhibitory concentration was evaluated in vitro against Enterococcus faecalis MGH-2; type: functional; method in brief: as §1
# Klebsiella pneumoniae = assay: Minimum inhibitory concentration was evaluated in vitro against Klebsiella pneumoniae MGH2; type: functional; method in brief: as §1
# Mus musculus = species on record: Mus musculus; assay: Compounds were evaluated for phototoxicity no-effect dose in mouse; type: functional
# Method in brief: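 Depilated female CD-1 mice, five per dose plus controls. Animals are dosed orally and then exposed daily to UV-A (320–400 nm) for 3 h, for up to 4 days or until a definite positive response. Redness or erythema relative to controls, read 24 h after irradiation, counts as positive. Reported as the highest dose with no effect (mg/kg).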
# Providencia rettgeri = assay: Minimum inhibitory concentration was evaluated in vitro against Providencia rettgeri M1771; type: functional; method in brief: as §1
# Pseudomonas aeruginosa = assay: Minimum inhibitory concentration was evaluated in vitro against Pseudomonas aeruginosa UI-18; type: functional; method in brief: as §1
# Staphylococcus aureus [4] = assay: Minimum inhibitory concentration was evaluated in vitro against Staphylococcus aureus H 228; type: functional; method in brief: as §1
# Staphylococcus aureus [5] = assay: Minimum inhibitory concentration was evaluated in vitro against Staphylococcus aureus UC 76; type: functional; method in brief: as §1
# Streptococcus pneumoniae = assay: Minimum inhibitory concentration was evaluated in vitro against Streptococcus pneumoniae SV-1; type: functional; method in brief: as §1
# [6] = Clonogenic cytotoxicity against hamster V-79 cells; type: functional, Cricetulus griseus, V79
# Method in brief: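 Chinese hamster V-79 cells grown overnight, then drug-treated for 3 h at 37 °C. Medium is replaced with fresh medium and cells are incubated 5 days to allow colony formation. IC50 (µg/mL) is the concentration inhibiting colony formation by 50% relative to control.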
# Streptococcus pyogenes [7] = assay: Minimum inhibitory concentration was evaluated in vitro against Streptococcus pyogenes C 203; type: functional; method in brief: as §1
# Streptococcus pyogenes [8] = assay: Antibacterial activity measured as mouse protection against Streptococcus pyogenes C 203 after subcutaneous administration; type: functional; details: for ED50: Streptococcus pyogenes, C 203, sc, read-out: PD50
# Streptococcus pyogenes [9] = assay: Compounds were evaluated in vivo for antibacterial activity for mouse protection against Streptococcus pyogenes C 203 after oral administration; type: functional; details: for ED50: Streptococcus pyogenes, C 203, po, read-out: PD50
# [10] = Escherichia coli, read-out: MIC
# [11] = Enterobacter cloacae, read-out: MIC
# [12] = Enterococcus faecalis, read-out: MIC
# [13] = Klebsiella pneumoniae, read-out: MIC
# [14] = Providencia rettgeri, read-out: MIC
# [15] = Pseudomonas aeruginosa, read-out: MIC
# [16] = Staphylococcus aureus, read-out: MIC
# [17] = Streptococcus pneumoniae, read-out: MIC
# [18] = Streptococcus pyogenes, read-out: MIC
SMILES,MIC (Escherichia coli [1]; [10]),ED50 (Escherichia coli [2]),ED50 (Escherichia coli [3]),MIC (Enterobacter cloacae; [11]),MIC (Enterococcus faecalis; [12]),MIC (Klebsiella pneumoniae; [13]),Dose (Mus musculus),MIC (Providencia rettgeri; [14]),MIC (Pseudomonas aeruginosa; [15]),MIC (Staphylococcus aureus [4]; [16]),MIC (Staphylococcus aureus [5]; [16]),MIC (Streptococcus pneumoniae; [17]),Cytotoxicity [6],MIC (Streptococcus pyogenes [7]; [18]),ED50 (Streptococcus pyogenes [8]),ED50 (Streptococcus pyogenes [9]),further results
CNCC1CCN(c2c(F)c(N)c3c(=O)c(C(=O)O)cn(C4CC4)c3c2F)C1 (stereo unspecified),0.025 µg/mL,8 mg/kg,1 mg/kg,0.05 µg/mL,0.025 µg/mL,0.05 µg/mL,>100 mg/kg,0.2 µg/mL,0.4 µg/mL,0.013 µg/mL,0.006 µg/mL,0.003 µg/mL,7.8 µg/mL,0.003 µg/mL,,,
CNC(C)C1CCN(c2cc3c(c(N)c2F)c(=O)c(C(=O)O)cn3C2CC2)C1 (racemic),0.1 µg/mL,,,0.1 µg/mL,0.025 µg/mL,0.2 µg/mL,>100 mg/kg,0.4 µg/mL,1.6 µg/mL,0.05 µg/mL,0.006 µg/mL,0.013 µg/mL,290 µg/mL,0.025 µg/mL,1 mg/kg,8 mg/kg,
NC1CCN(c2c(F)cc3c(=O)c(C(=O)O)cn(C4CC4)c3c2C(F)(F)F)C1 (stereo unspecified),0.1 µg/mL,3 mg/kg,1 mg/kg,0.1 µg/mL,,,>100 mg/kg,,,0.2 µg/mL,,,250 µg/mL,,22 mg/kg,,
C[C@@H](N)[C@@H]1CCN(c2c(F)c(N)c3c(=O)c(C(=O)O)cn(C4CC4)c3c2F)C1,0.025 µg/mL,,0.7 mg/kg,0.025 µg/mL,0.006 µg/mL,0.025 µg/mL,,0.05 µg/mL,0.4 µg/mL,0.003 µg/mL,0.003 µg/mL,0.006 µg/mL,<7.8 µg/mL,0.006 µg/mL,0.2 mg/kg,2 mg/kg,PD50 (Escherichia coli [2]): 4 mg/kg
COc1c(N2CC[C@H]([C@@H](C)N)C2)c(F)cc2c(=O)c(C(=O)O)cn(C3CC3)c12 (racemic),0.025 µg/mL,4 mg/kg,1 mg/kg,0.05 µg/mL,0.006 µg/mL,0.05 µg/mL,>100 mg/kg,0.05 µg/mL,0.4 µg/mL,0.006 µg/mL,0.003 µg/mL,0.003 µg/mL,<7.8 µg/mL,0.003 µg/mL,0.3 mg/kg,1 mg/kg,
CN[C@H](C)[C@@H]1CCN(c2c(F)c(N)c3c(=O)c(C(=O)O)cn(C4CC4)c3c2F)C1,0.05 µg/mL,,,0.05 µg/mL,0.013 µg/mL,0.1 µg/mL,<30 mg/kg,0.2 µg/mL,0.8 µg/mL,0.006 µg/mL,0.003 µg/mL,0.006 µg/mL,24 µg/mL,0.006 µg/mL,,,
CCn1cc(C(=O)O)c(=O)c2cc(F)c(N3CCC(C(C)N)C3)c(OC)c21 (racemic),0.05 µg/mL,9 mg/kg,3 mg/kg,0.1 µg/mL,0.006 µg/mL,0.1 µg/mL,,0.1 µg/mL,0.8 µg/mL,0.006 µg/mL,0.003 µg/mL,0.003 µg/mL,19 µg/mL,0.003 µg/mL,0.2 mg/kg,3 mg/kg,
CN[C@H](C)[C@H]1CCN(c2c(F)c(N)c3c(=O)c(C(=O)O)cn(C4CC4)c3c2F)C1 (mixture of isomers),,3 mg/kg,0.4 mg/kg,,,,<30 mg/kg,,,,,,17 µg/mL,,,,MIC (Escherichia coli [1]): 0.025 µg/mL; MIC (Enterobacter cloacae): 0.025 µg/mL; MIC (Enterococcus faecalis): 0.013 µg/mL; MIC (Klebsiella pneumoniae): 0.05 µg/mL; MIC (Providencia rettgeri): 0.1 µg/mL; MIC (Pseudomonas aeruginosa): 0.8 µg/mL; MIC (Staphylococcus aureus [4]): 0.003 µg/mL; MIC (Staphylococcus aureus [5]): 0.003 µg/mL; MIC (Streptococcus pneumoniae): 0.003 µg/mL; PD50 (Streptococcus pyogenes [8]): 0.3 mg/kg; PD50 (Streptococcus pyogenes [9]): 0.6 mg/kg; MIC (Streptococcus pyogenes [7]): 0.003 µg/mL
NC1CCN(c2nc3c(cc2F)c(=O)c(C(=O)O)cn3-c2ccc(F)cc2F)C1 (stereo unspecified) [TOSUFLOXACIN],0.025 µg/mL,0.5 mg/kg,0.2 mg/kg,0.025 µg/mL,0.1 µg/mL,0.1 µg/mL,>100 mg/kg,0.1 µg/mL,0.4 µg/mL,0.05 µg/mL,0.013 µg/mL,0.05 µg/mL,120 µg/mL,0.05 µg/mL,3 mg/kg,5 mg/kg,
